From PubChem BioAssay
The list is not random: actives were taken first. Their share in the collection is about 2.1%.
EP2 mod = EP2 receptor modulators, cAMP readout, primary screen, cell-based, HTRF cAMP, PGE2 stimulation; Prostaglandin E2 receptor EP2 subtype (Homo sapiens), P43116; actives 0.83% (n = 260,000); induction, % at 25 µM; EP2-expressing cells, cAMP HTRF FRET, PGE2 co-stimulation;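 active = compounds whose cAMP rise, as percent of the full-agonist control response, exceeds 60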;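 also: rat C6 glioma line stably carrying human EP2 under a CMV promoter; the protocol text gives 20 µM as final concentration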
PGE2 EP2 inh = human EP2 receptor antagonists, primary screen, TR-FRET cAMP, C6 glioma cells; Prostaglandin E2 receptor EP2 subtype (Homo sapiens), P43116; C6 glioma cells expressing human EP2; cells stimulated with saturating PGE2; inhibition, % at 25 µM; actives 0.52% (n = 260,000);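 active = percent inhibition above 40 after rounding to a whole number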;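 also: rat C6 glioma host cells with rolipram phosphodiesterase inhibitor present; the protocol text gives 20 µM as final concentration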
FXIa inh = human FXIa protease inhibitors, primary screen, biochemical, 1536-well; actives 0.14% (n = 220,000); purified FXIa, Boc-Glu-Ala-Arg-AMC fluorogenic substrate; inhibition, % at 5 µM;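 active = inhibition of at least 40%; inactive = inhibition below 40%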;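 also: fluorescence of freed AMC excited at 355 nm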
hK5 inh = human KLK5 protease inhibitors, primary screen, biochemical, 1536-well; inhibition, % at 5 µM; actives 0.59% (n = 210,000); recombinant hK5, fluorogenic AMC substrate cleavage; Kallikrein-5 (Homo sapiens), Q9Y337;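 active = inhibition of 40% or more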
thrombin 1536 = human alpha-thrombin inhibitors, primary screen, counter-screen for coagulation protease inhibitor project, biochemical, 1536-well, fluorogenic AMC substrate. Prothrombin (Homo sapiens), P00734. actives 0.26% (n = 220,000). Boc-VPR-AMC fluorogenic substrate cleavage. inhibition, % at 5 µM. AID 1046, 2008;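 active = inhibition at or above 40%; inactive = inhibition below 40%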
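Test system: human alpha-thrombin protein / Dosing: one concentration per compound, 5 µM, with 0.2% DMSO / Medium: pH 7.5 Tris-saline with Tween 20 / Benchmarks: no-compound enzyme wells and no-enzyme blanks / Read-out basis: percent inhibition of thrombin substrate cleavage / Timing: reaction at room temperature / Measured by: fluorescence, ex 355 nm, em 460 nm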
FXIIa inh = human FXIIa protease inhibitors, primary screen, biochemical, 1536-well. purified FXIIa, Boc-QGR-AMC fluorogenic substrate, 2 h. inhibition, % at 5 µM. actives 0.3% (n = 220,000). AID 800, 2007; in the data active = inhibition above about 40%
Target sequence (P00748 20-372 limits assumed): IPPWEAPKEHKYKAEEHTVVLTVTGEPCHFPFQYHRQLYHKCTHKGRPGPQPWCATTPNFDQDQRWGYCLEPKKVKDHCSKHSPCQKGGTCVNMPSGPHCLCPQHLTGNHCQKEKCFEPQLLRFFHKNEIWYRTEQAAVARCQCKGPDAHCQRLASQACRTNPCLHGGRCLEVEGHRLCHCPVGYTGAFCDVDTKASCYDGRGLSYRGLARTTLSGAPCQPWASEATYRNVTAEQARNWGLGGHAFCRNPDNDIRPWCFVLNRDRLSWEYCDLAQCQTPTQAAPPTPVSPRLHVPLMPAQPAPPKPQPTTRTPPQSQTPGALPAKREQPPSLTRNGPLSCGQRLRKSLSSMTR
Target sequence (P00748 373-615 limits assumed): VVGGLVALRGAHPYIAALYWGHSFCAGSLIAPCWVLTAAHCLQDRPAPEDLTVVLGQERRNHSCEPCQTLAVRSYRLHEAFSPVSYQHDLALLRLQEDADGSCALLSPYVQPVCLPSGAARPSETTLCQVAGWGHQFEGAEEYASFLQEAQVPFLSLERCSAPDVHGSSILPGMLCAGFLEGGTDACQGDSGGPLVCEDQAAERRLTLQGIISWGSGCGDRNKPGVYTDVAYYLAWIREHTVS
A number is an active result; n = inactive; x = no result shown; ! = repeats disagree.

SMILES | EP2 mod | PGE2 EP2 inh | FXIa inh | hK5 inh | thrombin 1536 | FXIIa inh
O=C(NCCCN1CCN(CCCNC(=O)c2cc([N+](=O)[O-])ccc2Cl)CC1)c1cc([N+](=O)[O-])ccc1Cl | n | n | n | 43 | n | n
COc1ccc(Oc2ccccc2/C=N/O)cc1 | n | n | n | 116.7 | n | n
C=CCNC(=O)CSc1nnc(-c2ccoc2C)n1-c1ccccc1OCC | n | n | x | x | x | x
N#CCSc1nnc(COc2cccc3ccccc23)n1-c1cccc(Cl)c1 | 72! | n | n | n | n | n
Cn1c(=O)[nH]c(=O)c2c1nc(NC1CCCCC1)n2Cc1ccccc1 | 61.0 | n | n | n | n | n
COc1ccc(N2CC(C(=O)Nc3ccc(S(=O)(=O)Nc4nc(C)cc(C)n4)cc3)CC2=O)cc1 (stereo unspecified) | n | n | n | n | n | n
S=c1[nH]nc(CN2CCOCC2)n1-c1ccccc1 | n | n | x | x | x | x
Cc1ccc(N2CC(C(=O)NC3=NCCS3)CC2=O)cc1 (stereo unspecified) | n | n | n | n | n | n
C=CCn1c(N2CCC(C(=O)NCc3ccc(F)cc3)CC2)nc2ccccc21 | n | n | x | x | x | x
COc1ccc(-c2nnc(SCC(N)=O)n2N)cc1 | n | n | n | n | n | n
C=C(C)CNC(=S)N/N=C(\C)c1cccc(NC(C)=O)c1 | n | n | 49 | 75 | n | n
CCC(=O)N1CCCc2cc(C(O)CN3CCC(OCc4ccccc4)CC3)ccc21 (stereo unspecified) | n | n | x | x | x | x
CC1CCN(CC(=O)N2c3ccccc3Sc3cc4ccccc4cc32)CC1 | n | 45.9 | x | x | x | x
O=C(COC(=O)COc1ccccc1Cl)Nc1ccccc1OC(F)F | n | n | n | n | n | 99.9
COc1ccc(OC)c(Cc2nnc(CCC(=O)N3CCC(N4CCCCC4)CC3)o2)c1 | n | n | n | 44.4 | n | n
CC(C)OC(=O)Cn1cnc2scc(-c3ccccc3)c2c1=O | n | n | x | x | x | x
O=C(Nc1ccc(N2CCCC2)cc1)c1ccccc1F | n | n | n | n | n | n
O=C(CCn1c(-c2ccccn2)cc2cccnc21)NCc1ccc(F)cc1 | n | n | x | x | x | x
CN1CCN(c2ccc(NC(=O)c3sc4ccccc4c3Cl)cc2)CC1 | n | n | n | n | n | n
Cn1c(=O)cc(OCCCC(=O)NC2CCCC2)c2ccccc21 | n | n | n | 70.0 | n | n
CCOc1cc(/C=N\NC(=O)c2ccc(NC(=O)C(C)(C)C)cc2)ccc1OC(=O)c1ccc(C)cc1 | n | n | n | n | n | n
CCc1cccc(CC)c1NC(=O)CSc1nc2cc3c(cc2cc1C#N)OCCO3 | 63 | n | x | x | x | x
CN1C(=O)/C(=C2\SC(=S)N(CCCCCC(=O)O)C2=O)c2ccccc21 | 74.8 | n | n | n | n | n
CCN1CCN(c2ccc(NC(=O)c3ccccc3F)cc2)CC1 | n | 59.5 | x | x | x | x
C=CCn1c(SCC(=O)Nc2cccc(C(=O)OC)c2)nnc1C(C)NC(=O)c1cccs1 (stereo unspecified) | n | n | n | 49.5 | n | n
SMILES | EP2 mod | PGE2 EP2 inh | FXIa inh | hK5 inh | thrombin 1536 | FXIIa inh
C=CCn1c2cc(C)sc2c2cnn(Cc3ccccc3F)c(=O)c21 | 63.4 | x | x | x | x | x
CCC(=O)N(Cc1ccc(F)cc1)Cc1cc2ccc(C)c(C)c2n2nnnc12 | n | n | x | x | x | x
Cc1cc(C)nc(SCc2nnc(SCC(=O)N3CCCCC3)n2Cc2ccco2)n1 | n | n | x | x | x | x
CCOC(=O)c1c(-c2ccccc2)oc2ccc(OCC(=O)O)cc12 | 68 | n | n | n | n | n
CCOC(=O)c1cc(C)sc1NC(=S)Nc1ccccc1 | 64.6 | n | n | n | n | n
CCOC(=O)CSc1nnc(-c2ccco2)n1-c1ccc(C)cc1 | n | n | n | 45 | n | n
COC(=O)c1sc(-c2cccs2)cc1NC(=O)/C=C/C(=O)O | n | 62.8 | n | n | n | n
COc1cc(NC(=O)c2ccnc(N)c2)cc(C(=O)Nc2cccc(C(F)(F)F)c2)c1 | n | n | n | n | n | n
CC(C)[C@H](NC(=O)c1ccco1)C(=O)OCC(=O)Nc1ccccc1OC(F)F | n | n | n | 53.5 | n | n
Cn1nnnc1SCC(=O)N1CCc2ccccc2C1 | n | n | n | 59 | n | n
Cc1cc(C)c2cc(C)c3nn(CC(=O)N(C)C)c(=O)n3c2c1 | n | n | x | x | x | x
CC1(C)CC(=O)C=C(NNC(=O)c2cccnc2)C1 | n | n | n | 64.7 | n | n
CCOc1ccc(NC(=O)CSc2nnc(-c3cccc(C)c3)n2C)cc1 | n | n | x | x | x | x
O=C(N/N=C/c1ccc(O)c(O)c1O)/C(=C/c1ccc([N+](=O)[O-])cc1)NC(=O)c1ccccc1 | n | n | n | n | n | 41
CC(C)N(C(=O)CSc1nn2c(=O)c(C(C)(C)C)nnc2s1)c1ccccc1 | n | n | n | n | n | n
COC(=O)c1ccccc1NC(=O)CN1CCC(C)CC1 | n | n | n | n | n | n
CCCc1cc(=O)n2[nH]cnc2n1 | n | n | n | n | n | n
Cc1ccc(C)n1-c1ccccc1N1CCCCC1 | 63.5 | n | n | n | n | n
CCOC(=O)c1cccc(NC(=O)CSc2nnc(-c3ccoc3C)n2CCOC)c1 | n | n | n | n | n | 47.6
CCC(C)(C(=O)NC1CCCCC1)N(C(=O)c1ccccn1)c1ccccc1 (stereo unspecified) | n | n | n | n | n | n
CCc1cc2ccc(OC)cc2nc1SCC(=O)NNC(=O)c1ccc(OC)cc1 | 62 | n | x | x | x | x
COC(=O)c1sc(NC(=O)c2c(F)cccc2F)c(C#N)c1C | n | n | n | n | n | n
CCc1c(C)sc(NC(=O)c2cc(-c3ccccc3Cl)on2)c1C#N | n | n | x | x | x | x
Cc1ccc(C(C(=O)NC2CCCCC2)N(C(=O)c2ccco2)c2ccc3c(c2)OCO3)cc1 (stereo unspecified) | n | n | x | x | x | x
CCn1c(SCC(=O)Nc2ccc(C)cc2C)nnc1-c1ccoc1C | n | n | x | x | x | x
COc1ccc(S(=O)(=O)N2CCC(C(=O)Nc3cc(OC)ccc3OC)CC2)cc1 | n | n | x | x | x | x
O=C(Nc1ccc(-c2noc(-c3cccs3)n2)cc1)c1cccnc1 | n | 69 | n | n | n | n
Cc1ccc(C)c2c1cc(C)c1nnc(SCc3cc(=O)[nH]c4ccccc34)n12 | n | n | x | x | x | x
Cc1ccc(C2=NOC(=O)/C2=C\C=C\c2ccccc2)cc1 | n | 98 | n | n | n | n
Cc1[nH]ccc(=O)c1OCc1c(Cl)cccc1Cl | n | n | n | n | n | n
